Laboratory results: article PMC4281097 (Journal of Medicinal Chemistry, 2014)
“Also recorded” adds a separate entry of the source. Like-named read-outs stand apart in the source and are kept apart here.

What was measured:
[1] = system: ES cell lines (TC32 and TC71); experiment: Cell proliferation assay in ES cell lines; assay type: cell-based, human; details: for Growth inhibition / antiproliferative activity in words: ES cell lines containing EWS-FLI1; for GI50: read-out: GI50 bound used to select compounds for the reporter assay
EWS-FLI1 [2] = molecular target: T1, EWS-FLI1 (Homo sapiens, UniProt Q01543+Q01844); experiment: EWS-FLI1/NR0B1 reporter luciferase assay in transfected COS7 cells; assay type: cell-based; details: COS7 cells transfected with EWS-FLI1 and NR0B1 reporter, 20 h treatment
T1 sequence (Q01844 1-264): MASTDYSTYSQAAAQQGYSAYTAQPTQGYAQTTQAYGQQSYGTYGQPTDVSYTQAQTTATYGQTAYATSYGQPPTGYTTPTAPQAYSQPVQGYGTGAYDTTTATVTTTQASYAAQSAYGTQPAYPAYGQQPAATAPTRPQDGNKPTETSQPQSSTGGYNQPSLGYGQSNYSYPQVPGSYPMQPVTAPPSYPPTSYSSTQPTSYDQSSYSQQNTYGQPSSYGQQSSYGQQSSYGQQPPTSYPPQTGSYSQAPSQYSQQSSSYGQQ
T1 sequence (Q01543 220-452): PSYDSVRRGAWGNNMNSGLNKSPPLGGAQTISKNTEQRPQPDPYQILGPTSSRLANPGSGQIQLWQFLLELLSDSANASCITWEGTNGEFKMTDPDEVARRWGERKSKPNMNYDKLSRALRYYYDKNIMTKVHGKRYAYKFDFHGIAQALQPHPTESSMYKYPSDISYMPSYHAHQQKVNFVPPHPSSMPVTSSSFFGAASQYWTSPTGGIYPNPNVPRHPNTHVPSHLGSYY
How it was run: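 COS7 cells (DMEM, 10% FBS) transiently co-transfected with NR0B1 luciferase reporter carrying EWS-FLI1 binding sites plus full-length EWS-FLI1 or empty pCI-neo vector. Treated 1.5 h post-transfection with test compound at 0.05, 0.15, 0.5, 1.5, 5 or 15 μM, or DMSO. Luciferase measured 20 h later. IC50 from sigmoidal dose–response fit. Quadruplicate wells, mean ± SD of a representative experiment.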

TC32 cells [3] = experiment: Cell proliferation assay; assay type: cell-based, human; details: for Fold loss of growth inhibitory activity in TC32 cells compared to 2: relative to 2
TC32 cells [4] = details: cited from earlier work
PANC1 cells = experiment: Cell proliferation assay; assay type: cell-based, human; details: PANC1 cells (selectivity control)
How it was run: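 TC71 grown in RPMI with 10% FBS and 1% HEPES; PANC1 in DMEM with 10% FBS; both at 37 °C, 5% CO2. Cells plated in colorless medium at 5000–15000 cells/well depending on line. Test compound or DMSO vehicle added the day after plating. Viable cells quantified by MTT or WST-1 after 3 days of treatment. GI50 derived by nonlinear regression.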

COS7 cells = experiment: Cell proliferation assay; assay type: cell-based, monkey; details: WST, 48 h
ES orthotopic xenografts = details: cited from earlier work
ES cells = details: read-out: GI50 in ES cells; several ES cells; cited from earlier work
EWS-FLI1 [5] = molecular target: T1, EWS-FLI1; details: binding to EWS-FLI1; cited from earlier work
EWS-FLI1 [6] = molecular target: T1, EWS-FLI1; experiment: ELISA-like binding assay of biotin conjugate to immobilized recombinant EWS-FLI1
How it was run: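 EWS-FLI1 expressed in BL21 (1 mM IPTG, 2 h, 27 °C) and recovered from inclusion bodies. Denatured in guanidinium, Ni-chelate purified, refolded on-column by gradient out of urea, then imidazole-eluted. Wells coated overnight with 20 nM protein and blocked with 4% BSA/PBS (1 h, rt). Biotinylated test compound from DMSO stock added for 1 h. Detection used HRP-streptavidin (1:5000, 1 h, rt) and colorimetric substrate read at 405 nm.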

BSA = BSA (Bos taurus, UniProt P02769); experiment: ELISA-like binding assay, immobilized BSA control; set-up: species or system bovine; details: BSA immobilized instead of EWS-FLI1
How it was run: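 BSA immobilized in wells in place of recombinant EWS-FLI1. Biotinylated test compound, diluted from DMSO stock in assay buffer, was incubated 1 h. Wells washed five times. Detection used HRP-streptavidin (1:5000, 1 h, room temperature) and colorimetric substrate, with absorbance at 405 nm.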

BSA, sequence (P02769 25-607): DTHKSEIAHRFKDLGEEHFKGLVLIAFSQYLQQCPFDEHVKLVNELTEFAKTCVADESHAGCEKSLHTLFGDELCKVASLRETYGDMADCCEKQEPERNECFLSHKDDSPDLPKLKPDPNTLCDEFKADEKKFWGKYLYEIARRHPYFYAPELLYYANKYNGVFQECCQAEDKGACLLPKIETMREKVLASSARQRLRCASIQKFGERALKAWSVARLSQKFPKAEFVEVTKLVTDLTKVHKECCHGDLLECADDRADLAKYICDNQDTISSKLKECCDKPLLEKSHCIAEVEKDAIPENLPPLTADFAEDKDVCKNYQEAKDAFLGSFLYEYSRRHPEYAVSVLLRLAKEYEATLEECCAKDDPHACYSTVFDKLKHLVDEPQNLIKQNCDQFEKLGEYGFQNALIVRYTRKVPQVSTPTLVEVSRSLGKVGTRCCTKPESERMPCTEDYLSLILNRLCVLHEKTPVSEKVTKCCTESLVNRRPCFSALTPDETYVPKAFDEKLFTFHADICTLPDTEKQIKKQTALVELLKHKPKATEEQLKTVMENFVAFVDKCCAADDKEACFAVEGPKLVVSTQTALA

4,7-Dichloro-3-(2-(4-ethoxyphenyl)-2-oxoethyl)-3-hydroxyindolin-2-one [9n]
Growth inhibition / antiproliferative activity in words [1]: complete loss of activity

4,7-Dichloro-3-hydroxyl-3-(2-oxo-2-p-tolylethyl)-1,3-dihydroindol-2-one [9m]
Inhibition of EWS-FLI1 transcriptional activity in words (EWS-FLI1 [2]): lower than 2
Fold loss of growth activity / potency compared to 2 ([1]; ES cells, relative to 2): 3 fold
GI50 ([1]; ES cells): ≤ 2700 nM

4,7-Dichloro-3-methoxy-3-(2-(4-methoxyphenyl)-2-oxoethyl)indolin-2-one [14a]
Fold loss of growth inhibitory activity in TC32 cells compared to 2 (TC32 cells [3]): 2 fold
Inhibition of EWS-FLI1 transcriptional activity in words (EWS-FLI1 [2]): modest inhibitory effects
GI50 ([1]; ES cells): ≤ 2700 nM

COc1ccc(C(=O)CC2(O)C(=O)Nc3c(Cl)ccc(Cl)c32)cc1 (single isomer, unassigned) [S-(−) enantiomer of 2]
Fold more potent in vitro than racemic 2 (TC32 cells [4]; in vitro): 4 fold
GI50 (TC32 cells [4]; read-out: GI50 of single enantiomer, in vitro, TC32 cells): 280 nM

COc1ccc(C(=O)CC2(O)C(=O)Nc3c(OC)ccc(OC)c32)cc1 (stereo not shown) [6e, 3-Hydroxy-4,7-dimethoxy-3-(2-(4-methoxyphenyl)-2-oxoethyl)indolin-2-one]
GI50 in TC32 cells (TC32 cells [3]): 1000 nM

COc1ccccc1C(=O)CC1(O)C(=O)Nc2c(Cl)ccc(Cl)c21 (stereo not shown) [9a, 4,7-Dichloro-3-hydroxy-3-(2-(2-methoxyphenyl)-2-oxoethyl)indolin-2-one]
Inhibition of EWS-FLI1 transcriptional activity in words (EWS-FLI1 [2]): did not inhibit
Growth inhibition / antiproliferative activity in words [1]: reduced inhibition of cell growth; also recorded: no antiproliferative activity

COc1cccc(C(=O)CC2(O)C(=O)Nc3c(Cl)ccc(Cl)c32)c1 (stereo not shown) [9b, 4,7-Dichloro-3-hydroxy-3-(2-(3-methoxyphenyl)-2-oxoethyl)indolin-2-one]
Growth inhibition / antiproliferative activity in words [1]: reduced inhibition of cell growth

COc1ccc(C(=O)CC2(O)C(=O)Nc3c(Cl)ccc(Cl)c32)c(OC)c1 (stereo not shown) [9c, 4,7-Dichloro-3-(2-(2,4-dimethoxyphenyl)-2-oxoethyl)-3-hydroxyindolin-2-one]
Inhibition of EWS-FLI1 transcriptional activity in words (EWS-FLI1 [2]): lower than 2

COc1cc(OC)cc(C(=O)CC2(O)C(=O)Nc3c(Cl)ccc(Cl)c32)c1 (stereo not shown) [9d, 4,7-Dichloro-3-(2-(3,5-dimethoxyphenyl)-2-oxoethyl)-3-hydroxyindolin-2-one]
Fold loss of growth inhibitory activity in TC32 cells compared to 2 (TC32 cells [3]): ~10 fold

COc1cccc(C(=O)CC2(O)C(=O)Nc3c(Cl)ccc(Cl)c32)c1OC (stereo not shown) [9e, 4,7-Dichloro-3-(2-(2,3-dimethoxyphenyl)-2-oxoethyl)-3-hydroxyindolin-2-one]
Growth inhibition / antiproliferative activity in words [1]: reduced inhibition of cell growth

COc1ccc(C(=O)CC2(O)C(=O)Nc3c(Cl)ccc(Cl)c32)c(OC)c1OC (stereo not shown) [9f, 4,7-Dichloro-3-hydroxy-3-(2-oxo-2-(2,3,4-trimethoxyphenyl)ethyl)indolin-2-one]
Fold loss of growth activity / potency compared to 2 ([1]; ES cells, relative to 2): 3 fold

O=C(CC1(O)C(=O)Nc2c(Cl)ccc(Cl)c21)c1ccc(C(F)(F)F)cc1 (stereo not shown) [9j, 4,7-Dichloro-3-hydroxy-3-(2-oxo-2-(4-(trifluoromethyl)phenyl)ethyl)indolin-2-one]
Fold loss of growth inhibitory activity in TC32 cells compared to 2 (TC32 cells [3]): 3 fold
Inhibition of PANC1 cell growth in words (PANC1 cells): inhibited PANC1 cells growth

CC(C)Oc1ccc(C(=O)CC2(O)C(=O)Nc3c(Cl)ccc(Cl)c32)cc1 (stereo not shown) [9p, 4,7-Dichloro-3-hydroxy-3-(2-(4-isopropoxyphenyl)-2-oxoethyl)indolin-2-one]
Growth inhibition / antiproliferative activity in words [1]: complete loss of activity

O=C(CC1(O)C(=O)Nc2c(Cl)ccc(Cl)c21)c1ccc(Oc2ccccc2)cc1 (stereo not shown) [9q, 4,7-Dichloro-3-hydroxy-3-(2-oxo-2-(4-phenoxyphenyl)ethyl)indolin-2-one]
Growth inhibition / antiproliferative activity in words [1]: complete loss of activity

Nc1ccc(C(=O)CC2(O)C(=O)Nc3c(Cl)ccc(Cl)c32)cc1 (stereo not shown) [9s, 3-[2-(4-Aminophenyl-2-oxoethyl)]-4,7-dichloro-3-hydroxyl 1,3-dihydroindol-2-one]
Growth inhibition / antiproliferative activity in words [1]: complete loss of activity

CN(C)c1ccc(C(=O)CC2(O)C(=O)Nc3c(Cl)ccc(Cl)c32)cc1 (stereo not shown) [9u, 4,7-Dichloro-3-(2-(4-(dimethylamino)phenyl)-2-oxoethyl)-3-hydroxyindolin-2-one]
GI50 in TC32 cells (TC32 cells [3]): 260 nM
Fold increase in potency compared to 2 ([1]; ES cells, relative to 2): over 3 fold

COc1ccc(C(=O)CC2(O)C(=O)N(c3ccccc3)c3c(Cl)ccc(Cl)c32)cc1 (stereo not shown) [14b, 4,7-Dichloro-3-hydroxy-3-(2-(4-methoxyphenyl)-2-oxoethyl)-1-phenylindolin-2-one]
Growth inhibition / antiproliferative activity in words [1]: complete loss of activity

COc1ccc(C(=O)C[C@]2(O)C(=O)Nc3c(Cl)ccc(Cl)c32)cc1 [R-(+)]
In vitro activity of enantiomer in words (TC32 cells [4]; in vitro): almost inactive

O=C(CC1(O)C(=O)Nc2c(Cl)ccc(Cl)c21)c1ccc(Cl)cc1 (stereo not shown) [compound 1, 4,7-dichloro-3-(2-(4-chlorophenyl)-2-oxoethyl)-3-hydroxyindolin-2-one]
GI50 in TC32 cells (TC32 cells [4]; TC32 cells): 20000 nM

COc1ccc(C(=O)CC2(O)C(=O)Nc3c(Cl)ccc(Cl)c32)cc1 (stereo not shown) [compound 2, YK-4-279]
Cytotoxicity / effect on COS7 cell proliferation in words (COS7 cells): negligible effect
Growth of ES orthotopic xenografts in words (ES orthotopic xenografts): reduces the growth
GI50 in TC32 cells (TC32 cells [4]; TC32 cells): 900 nM
GI50 (ES cells): 500 to 2000 nM
Kd (EWS-FLI1 [5]): 9480 nM

COc1ccc(C(=O)/C=C2\C(=O)Nc3c(Cl)ccc(Cl)c32)cc1 [compound 10, (Z)-4,7-Dichloro-3-(2-(4-methoxyphenyl)-2-oxoethylidene)indolin-2-one]
GI50 in TC32 cells (TC32 cells [3]): 1000 nM

COc1ccc(C(=O)CC2(OC)C(=O)Nc3c(Cl)ccc(Cl)c32)cc1 (stereo not shown) [compound 11, 4,7-Dichloro-3-methoxy-3-(2-(4-methoxyphenyl)-2-oxoethyl)indolin-2-one]
Inhibition of EWS-FLI1 transcriptional activity in words (EWS-FLI1 [2]): did not display any inhibition
Growth inhibition / antiproliferative activity in words [1]: complete loss of inhibitory activity; also recorded: no antiproliferative activity

COc1ccc(C(=O)CC2(OC)C(=O)N(C)c3c(Cl)ccc(Cl)c32)cc1 (stereo not shown) [compound 15, 4,7-Dichloro-3-methoxy-3-(2-(4-methoxyphenyl)-2-oxoethyl)-1-methylindolin-2-one]
Inhibition of EWS-FLI1 transcriptional activity in words (EWS-FLI1 [2]): modest inhibitory effects
Growth inhibition / antiproliferative activity in words [1]: inactive; also recorded: no antiproliferative activity

COc1ccc(C(=O)CC2(O)C(=O)Nc3c(Cl)ccc(Cl)c32)cn1 (stereo not shown) [compound 18, 4,7-Dichloro-3-hydroxy-3-(2-(6-methoxypyridin-3-yl)-2-oxoethyl)indolin-2-one]
Growth inhibition / antiproliferative activity in words [1]: complete loss of growth inhibition

CN(C(=O)CCCCCNC(=O)CCCC[C@H]1SCC2NC(=O)NC21)c1ccc(C(=O)CC2(O)C(=O)Nc3c(Cl)ccc(Cl)c32)cc1 (stereo partly drawn) [compound 24, N-(4-(2-(4,7-Dichloro-3-hydroxy-2-oxoindolin-3-yl)acetyl)phenyl)-N-methyl-6-(5-((4R)-2-oxohexahydro-1H-thieno[3,4-d]imidazol-4-yl)pentanamido)hexanamide]
Concentration at which binding saturation was reached (EWS-FLI1 [6]): 20 µM
Binding to immobilized BSA in words (BSA): No binding was detected
